Reference: ChEMBL document CHEMBL2311397, “Design and synthesis of cyclopropylamide analogues of combretastatin-A4 as novel microtubule-stabilizing agents” (J Med Chem, 2013)
pEC50, pIC50: −log10 of the molar value.

How the values were obtained:
A549 [1] = assay: Induction of apoptosis in human A549 cells assessed as viable cells at 5 uM after 24 hrs by annexin V-FITC/propidium iodide staining-based flow cytometry (reference value: 94.08%); type: functional; conditions: A549, 24 h, read-out: Activity
A549 [2] = assay: Cell cycle arrest in human A549 cells assessed as accumulation at G1 phase at 5 uM after 24 hrs by propidium iodide staining-based flow cytometry (reference value: 87.56 %); type: functional
A549 [3] = assay: Induction of apoptosis in human A549 cells assessed as necrotic cells at 10 uM after 24 hrs by annexin V-FITC/propidium iodide staining-based flow cytometry (reference value: 2.76%); type: functional
A549 [4] = assay: Induction of apoptosis in human A549 cells assessed as late apoptotic cells at 10 uM after 24 hrs by annexin V-FITC/propidium iodide staining-based flow cytometry (reference value: 1.02%); type: functional
A549 [5] = assay: Cytotoxicity against paclitaxel-resistant human A549 cells after 48 hrs by MTT assay; type: functional, cell-based; conditions: A549, 48 h
Outline: (§1)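 Log-phase cells (40000–50000 cells/mL) grown in DMEM with 10% fetal calf serum (5% CO2, 37 °C) and exposed 48 h to five concentrations, 3–5 replicates. Read-out was MTT with absorbance at 570 nm; IC50 reported as mean ± SD of three independent experiments. Resistant A549 and HeLa sublines were made by stepwise paclitaxel selection; resistance index = IC50(resistant)/IC50(sensitive).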

Tubulin (Homo sapiens) [6] = biological target: T1, Tubulin (Homo sapiens) (UniProt P68371+Q9H4B7+P0DPH7+P68366+Q13509+Q71U36+P04350+Q3ZCM7+P07437+P68363+Q9BQE3+Q6PEY2+Q13885+Q9BVA1+Q9BUF5); assay: Activation of tubulin (unknown origin) polymerization at 10 uM; type: protein-complex assay
Outline: (§2)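 Purified brain tubulin (kit), final 3.0 mg/mL, in 80.0 mM PIPES sesquisodium pH 6.9, 2.0 mM MgCl2, 0.5 mM EGTA, 1 mM GTP, 10.2% glycerol; components prewarmed to 37 °C, reaction started by adding tubulin. A340 read each minute for 1 h. Single-point % stimulation used 10 μM compound; EC50 from 3.75, 7.5, 15, 30, 60 μM.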

A549 [7] = assay: Induction of apoptosis in human A549 cells assessed as early apoptotic cells at 1 uM after 24 hrs by annexin V-FITC/propidium iodide staining-based flow cytometry (reference value: 0.73 %); type: functional
A549 [8] = assay: Antitumor activity against human A549 cells xenografted in BALB/c nude mouse assessed as tumor growth inhibition at 100 mg/kg, ig measured on day 16; type: functional; conditions: A549, po, 384 h, route intragastric, read-out: TGI
Outline: (§3)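 Male BALB/c nude mice, 5 weeks old (18–20 g), implanted subcutaneously in the right armpit with A549 tumor fragments (3 mm3). On day 13, at 100–200 mm3, daily intragastric dosing began: 100 or 500 mg/kg test compound, or 30 mg/kg paclitaxel, in Tween-80 diluted with saline. Vehicle given ip. Tumor volume and body weight followed; n = 6; inhibition rate at day 16.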

A549 [9] = assay: Resistance index, ratio of IC50 for paclitaxel-resistant human A549 cells to IC50 for paclitaxel-sensitive human A549 cells; type: functional; outline: as §1
A549 [10] = assay: Cell cycle arrest in human A549 cells assessed as accumulation at G2/M phase at 10 uM after 24 hrs by propidium iodide staining-based flow cytometry (reference value: 2.78 %); type: functional
A549 [11] = assay: Antitumor activity against human A549 cells xenografted in BALB/c nude mouse assessed as tumor growth inhibition at 500 mg/kg, ig measured on day 16; type: functional; conditions: A549, po, 384 h, route intragastric, read-out: TGI; outline: as §3
Tubulin = assay: (§4) Activation of tubulin (unknown origin) polymerization; type: protein-complex assay, Homo sapiens; outline: as §2
Tubulin (Homo sapiens) [12] = biological target: T1, Tubulin (Homo sapiens); assay: as §4; type: protein-complex assay; outline: as §2
[13] = Cytotoxicity against human QGY cells after 48 hrs by MTT assay; type: functional, cell-based; conditions: Homo sapiens, QGY, 48 h; outline: as §1
A549 [14] = assay: Induction of apoptosis in human A549 cells assessed as necrotic cells at 1 uM after 24 hrs by annexin V-FITC/propidium iodide staining-based flow cytometry (reference value: 2.76%); type: functional
A549 [15] = assay: Antimitotic activity against human A549 cells assessed as cell mitotic arrest at 1 uM after 22 hrs by DAPI/FITC staining-based laser fluorescence confocal microscopic analysis (reference value: 1.1 %); type: functional
A549 [16] = assay: Induction of apoptosis in human A549 cells early apoptotic cells at 10 uM after 24 hrs by annexin V-FITC/propidium iodide staining-based flow cytometry (reference value: 0.73 %); type: functional

Structure (SMILES): COc1cc([C@@H]2C[C@]2(CO)C(=O)Nc2ccccc2Cl)cc(OC)c1OC
- viability at 5 µM (A549 [1]): 59%
- Activity (A549 [2]): 28.62%
- Activity (A549 [3]): 0.83%
- Activity (A549 [4]): 2.99%
- pIC50 (A549 [5]): 5.28
- Activity (Tubulin (Homo sapiens) [6]): 24.3%
- Activity (A549 [7]): 15.57%
- inhibition in vivo at 100 mg/kg (A549 [8]): 44.6%
- Ratio IC50 (A549 [9]): 1.2
- Activity (A549 [10]): 79.92%
- inhibition in vivo at 500 mg/kg (A549 [11]): 55.9%
- pEC50 (Tubulin): 4.71
- Activity (Tubulin (Homo sapiens) [12]): Dose-dependent effect
- pIC50 [13]: 4.80
- Activity (A549 [14]): 1.46%
- Activity (A549 [15]): 37.4%
- Activity (A549 [16]): 55.23%
